Our source for the inhibition and IC50 values is ChEMBL document CHEMBL1155016, “Locking the two ends of tetrapeptidic HTLV-I protease inhibitors inside the enzyme” (Bioorg Med Chem, 2008).

Molecules are shown by their SMILES. Starred links: 1 amine or outer side, 2 acyl side, 3 side chain; linkers in the order of their positions; H or OH if unused. Non-standard residues stand in square brackets, D forms with d. Residues, ends and D or L forms follow the SMILES beside them. X1 = O=C([C@@H](O)[C@H](Cc1ccccc1)N[*:1])[*:2]; Thz(5,5-Me2) = CC1(C)SCN[C@@H]1C(=O)O

Test [1] concerns the target Protease (Human immunodeficiency virus 1) (UniProt Q9YQ12). Nature of the test: Inhibition of HIV1 protease at 50 nM.
Test [2] addresses Protease (Human T-cell leukemia virus type I, UniProt Q82134, L40I). Nature of the test: Inhibition of HTLV1 protease L40I mutant. An outline of the steps:
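HTLV-I protease carrying the L40I substitution, which blocks autolysis and stabilises the enzyme; run by the group's earlier reported protocol; potency given as IC50 in nM.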

Chain of Protease (Q82134 entry or part of it L40I): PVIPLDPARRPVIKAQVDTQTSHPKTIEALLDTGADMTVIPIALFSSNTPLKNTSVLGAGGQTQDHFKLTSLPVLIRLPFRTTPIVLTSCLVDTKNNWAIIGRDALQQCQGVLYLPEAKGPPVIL
Chain of Protease (Human immunodeficiency virus 1) (Q9YQ12 as listed by the source): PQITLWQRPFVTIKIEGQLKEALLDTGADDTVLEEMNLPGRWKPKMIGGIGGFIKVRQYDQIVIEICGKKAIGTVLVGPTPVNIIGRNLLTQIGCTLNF

The compound `CCCC(=O)N[C@H](C(=O)N[C@H](C(=O)N[C@@H](Cc1ccccc1)[C@H](O)C(=O)N1CSC(C)(C)[C@H]1C(=O)NC(C)C(C)(C)C)C(C)(C)C)c1ccccc1` (some centres not stated) showed an inhibition in test [1] above 98%. Also, the IC50 in test [2] was found to be 94 nM.
On the same counts, the results for `CC[C@H](C)[C@H](NC(C)=O)C(=O)N[C@H](C(=O)N[C@@H](Cc1ccccc1)[C@H](O)C(=O)N1CSC(C)(C)[C@H]1C(=O)N[C@H](C(=O)N[C@@H](CCSC)C(N)=O)[C@@H](C)CC)[C@@H](C)CC` (Ac-II[X1][Thz(5,5-Me2)]IM-NH2) are above 98% and 88 nM.
On the same counts, the results for `CC(NC(=O)[C@H]1N(C(=O)[C@@H](O)[C@H](Cc2ccccc2)NC(=O)[C@@H](NC(=O)[C@@H](NC(=O)C(C)(C)C)c2ccccc2)C(C)(C)C)CSC1(C)C)C(C)(C)C` (some centres not stated) are above 98% and 97 nM.
Regarding `CC(C)C(=O)N[C@H](C(=O)N[C@H](C(=O)N[C@@H](Cc1ccccc1)[C@H](O)C(=O)N1CSC(C)(C)[C@H]1C(=O)NCC1CC1)C(C)(C)C)c1ccccc1`, the inhibition in test [1] is above 98%. Further, in test [2], the IC50 is 134 nM.
For `CC(NC(=O)[C@H]1N(C(=O)[C@@H](O)[C@H](Cc2ccccc2)NC(=O)[C@@H](NC(=O)[C@@H](NC(=O)C2CC2)c2ccccc2)C(C)(C)C)CSC1(C)C)C(C)(C)C` (some centres not stated), in that order: above 98% and 85 nM.
For `CCC(=O)N[C@H](C(=O)N[C@H](C(=O)N[C@@H](Cc1ccccc1)[C@H](O)C(=O)N1CSC(C)(C)[C@H]1C(=O)NC(C)C(C)C)C(C)(C)C)c1ccccc1` (some centres not stated), the inhibition in test [1] is above 98%. In test [2], this compound displayed an IC50 of 129 nM.
On the same counts, the results for `CC(C)(C)CNC(=O)[C@H]1N(C(=O)[C@@H](O)[C@H](Cc2ccccc2)NC(=O)[C@@H](NC(=O)[C@@H](NC(=O)C2CC2)c2ccccc2)C(C)(C)C)CSC1(C)C` are above 98% and 86 nM.
Consider `CC(=O)N[C@H](C(=O)N[C@H](C(=O)N[C@@H](Cc1ccccc1)[C@H](O)C(=O)N1CSC(C)(C)[C@H]1C(=O)NCC(C)C)C(C)(C)C)c1ccccc1`, for which, in test [1], the inhibition is above 98%. In addition, in test [2], it took 107 nM to reach half-maximal inhibition (IC50).
For `CC(C)(C)[C@H](NC(=O)[C@@H](N)c1ccccc1)C(=O)N[C@@H](Cc1ccccc1)[C@H](O)C(=O)N1CSC(C)(C)[C@H]1C(=O)NCC1CC1`, in that order: above 98% and 928 nM.
For `CC(C)CC(=O)N[C@H](C(=O)N[C@H](C(=O)N[C@@H](Cc1ccccc1)[C@H](O)C(=O)N1CSC(C)(C)[C@H]1C(=O)NC(C)C(C)(C)C)C(C)(C)C)c1ccccc1` (some centres not stated), in that order: above 98% and 84 nM.
`CC(C)CCNC(=O)[C@H]1N(C(=O)[C@@H](O)[C@H](Cc2ccccc2)NC(=O)[C@@H](NC(=O)[C@@H](NC(=O)CC(C)C)c2ccccc2)C(C)(C)C)CSC1(C)C` displayed an inhibition in test [1] above 98%. Further, the IC50 in test [2] turned out to be 107 nM.
`CC(C)C(=O)N[C@H](C(=O)N[C@H](C(=O)N[C@@H](Cc1ccccc1)[C@H](O)C(=O)N1CSC(C)(C)[C@H]1C(=O)NC(C)C(C)C)C(C)(C)C)c1ccccc1` (some centres not stated) registered an inhibition in test [1] above 98%. For the same compound, half-maximal inhibition in test [2] (IC50) was put at 122 nM.
In test [1], `CC(C)(C)CNC(=O)[C@H]1N(C(=O)[C@@H](O)[C@H](Cc2ccccc2)NC(=O)[C@@H](NC(=O)[C@@H](NC(=O)C(C)(C)C)c2ccccc2)C(C)(C)C)CSC1(C)C` displayed an inhibition above 98%. In addition, the IC50 in test [2] was 97 nM.
Turning to `CCC(=O)N[C@H](C(=O)N[C@H](C(=O)N[C@@H](Cc1ccccc1)[C@H](O)C(=O)N1CSC(C)(C)[C@H]1C(=O)NCC(C)C)C(C)(C)C)c1ccccc1`, the inhibition in test [1] was above 98%. In test [2], this compound gave an IC50 of 105 nM.
On the same counts, the results for `CCCC(=O)N[C@H](C(=O)N[C@H](C(=O)N[C@@H](Cc1ccccc1)[C@H](O)C(=O)N1CSC(C)(C)[C@H]1C(=O)NCC(C)C)C(C)(C)C)c1ccccc1` are above 98% and 104 nM.
With `CC(C)C(C)NC(=O)[C@H]1N(C(=O)[C@@H](O)[C@H](Cc2ccccc2)NC(=O)[C@@H](NC(=O)[C@@H](NC(=O)C(C)(C)C)c2ccccc2)C(C)(C)C)CSC1(C)C` (some centres not stated), in test [1], the inhibition is above 98%. The same compound registered an IC50 in test [2] of 133 nM.
